The values that follow come from ChEMBL document CHEMBL4732120, “Discovery of novel PARP/PI3K dual inhibitors with high efficiency against BRCA-proficient triple negative breast cancer” (Eur J Med Chem, 2021).

Series [1] in a line: Toxicity in Sprague-Dawley rat assessed as change in body weight at 1000 mg/kg, po administered as single dose measured on day 7 (reference value: 298 +/- 14 g). The format is organism-based. The settings on record: in vivo, 168 h, time 7 day.
A short description of series [2]: Elimination half life in dog liver microsomes measured after 1 hr. It is filed as ADME, Canis lupus familiaris, Microsome. The following applies: read-out: beta t1/2. The essentials: (§1)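 Compound incubated 1 h with mouse, rat, dog, monkey or human liver microsomes. Derived values were the elimination rate constant k, the elimination half-life T1/2 and the intrinsic clearance CLint.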
(In general: Liver microsomes are vesicles of endoplasmic reticulum, rich in cytochrome P450 enzymes.)

Series [3] is described as follows: Toxicity in Sprague-Dawley rat assessed as change in body weight at 1000 mg/kg, po administered as single dose measured on day 2 (reference value: 273 +/- 15 g). The settings on record: in vivo, 48 h, time 2 day. The format is organism-based.
Series [4] can be described thus: Elimination half life in mouse liver microsomes measured after 1 hr. The following applies: read-out: beta t1/2. The format is ADME, Microsome. The essentials:
as §1

Series [5] is described as follows: Toxicity in Sprague-Dawley rat assessed as death at 1000 mg/kg, po administered as single dose. It is filed as organism-based. The following applies: in vivo. In a few lines:
(§2)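 Sprague-Dawley rats, n = 6 (3 male, 3 female), given a single oral dose of 1000 mg/kg. Deaths and body-weight change were recorded to estimate the maximum tolerated dose.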

The nature of series [6]: Apparent permeability across basolateral to apical side in human Caco2 cells at 5 uM measured after 120 mins. The format is ADME, cell-based. The settings on record: Caco-2. In a few lines: (§3)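 Bidirectional permeability run, apical-to-basolateral and basolateral-to-apical. Test compound at 5 µM, incubated 120 min. Papp (10^-6 cm/s), recovery (%) and efflux ratio reported as the mean of two experiments.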
(Caco-2 cells form a polarised layer with tight junctions and transporters.)

The target of series [7] is Poly [ADP-ribose] polymerase 2 (Homo sapiens, UniProt Q9UGN5). Description: Inhibition of PARP2 (unknown origin).
Series [8] has as its system MDA-MB-468. Description: Induction of apoptosis in human MDA-MB-468 cells assessed as necrotic cells at 1 uM measured after 72 hrs by Annexin V-FITC/propidium iodide staining based flow cytometry (reference value: 0.13%). The format is functional. (A flow cytometer gives signals particle by particle.)
A short description of series [9]: Intrinsic clearance in dog liver microsomes measured after 1 hr. It is filed as ADME, Canis lupus familiaris, Microsome. The settings on record: read-out: CLH. In a few lines:
as §1

A short description of series [10]: Toxicity in Sprague-Dawley rat assessed as change in body weight at 1000 mg/kg, po administered as single dose measured during adaptation period (reference value: 258 +/- 13 g). The format is organism-based. The settings on record: in vivo.
The nature of series [11]: Apparent permeability across basolateral to apical side in human Caco2 cells assessed as drug recovery at 5 uM measured after 120 mins. The format is ADME, cell-based. The following applies: Caco-2, read-out: Drug recovery. The essentials:
as §3

Series [12] has as its target Phosphatidylinositol 4,5-bisphosphate 3-kinase catalytic subunit gamma isoform (Homo sapiens, UniProt P48736). Description: Inhibition of PI3Kgamma (unknown origin).
Series [13] is described as follows: Elimination half life in rat liver microsomes measured after 1 hr. The format is ADME, Microsome. The settings on record: read-out: beta t1/2. In a few lines: as §1
Series [14] is described as follows: Elimination rate constant in monkey liver microsomes measured after 1 hr. The format is ADME, Macaca mulatta, Microsome. The settings on record: rhesus monkey. In a few lines: as §1
Series [15] has as its target Voltage-gated inwardly rectifying potassium channel KCNH2 (Homo sapiens, UniProt Q12809). Kind of series: Inhibition of human ERG.
For series [16], the target named is Phosphatidylinositol 4,5-bisphosphate 3-kinase catalytic subunit beta isoform (Homo sapiens, UniProt P42338). Kind of series: Inhibition of PI3Kbeta (unknown origin).
Series [17] has as its system MDA-MB-468. Kind of series: Antitumor activity against human MDA-MB-468 cells xenografted in BALB/c mouse assessed as tumor growth inhibition at 50 mg/kg, ip administered every two days for 34 days relative to control. The settings on record: MDA-MB-468, ip, 816 h, read-out: TGI.
Series [18] can be described thus: Toxicity in Sprague-Dawley rat administered as single oral dose. The following applies: in vivo. In a few lines: as §2
In series [19] the target is T1, Phosphatidylinositol 4,5-bisphosphate 3-kinase catalytic subunit delta isoform (Homo sapiens, UniProt O00329).
T1 sequence (O00329 whole entry): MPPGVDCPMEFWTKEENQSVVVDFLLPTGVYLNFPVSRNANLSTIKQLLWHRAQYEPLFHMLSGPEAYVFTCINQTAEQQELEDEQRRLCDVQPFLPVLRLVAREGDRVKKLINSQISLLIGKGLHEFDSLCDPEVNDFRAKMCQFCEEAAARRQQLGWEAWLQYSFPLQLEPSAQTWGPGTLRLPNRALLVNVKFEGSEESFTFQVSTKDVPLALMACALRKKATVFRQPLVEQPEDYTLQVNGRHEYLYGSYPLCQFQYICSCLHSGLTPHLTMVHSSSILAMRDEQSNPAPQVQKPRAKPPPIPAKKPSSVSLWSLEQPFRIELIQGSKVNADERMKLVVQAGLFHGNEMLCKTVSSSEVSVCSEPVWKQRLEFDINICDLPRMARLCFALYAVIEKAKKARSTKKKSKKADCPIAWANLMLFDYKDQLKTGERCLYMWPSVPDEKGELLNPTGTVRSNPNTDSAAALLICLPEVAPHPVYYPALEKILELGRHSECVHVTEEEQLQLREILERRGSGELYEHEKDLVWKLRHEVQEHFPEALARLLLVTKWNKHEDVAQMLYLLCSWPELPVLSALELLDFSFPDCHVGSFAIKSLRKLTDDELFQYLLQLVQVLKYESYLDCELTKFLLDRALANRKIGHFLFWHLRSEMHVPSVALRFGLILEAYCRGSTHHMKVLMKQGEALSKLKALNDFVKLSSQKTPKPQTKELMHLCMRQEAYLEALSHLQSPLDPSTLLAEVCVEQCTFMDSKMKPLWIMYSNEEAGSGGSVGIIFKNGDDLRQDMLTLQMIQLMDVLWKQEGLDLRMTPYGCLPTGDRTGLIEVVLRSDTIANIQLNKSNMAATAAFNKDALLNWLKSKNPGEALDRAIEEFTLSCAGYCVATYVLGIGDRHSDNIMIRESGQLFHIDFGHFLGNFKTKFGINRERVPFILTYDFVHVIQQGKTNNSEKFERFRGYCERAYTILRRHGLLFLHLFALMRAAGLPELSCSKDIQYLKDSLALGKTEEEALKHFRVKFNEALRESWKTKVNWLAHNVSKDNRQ
Kind of series: Inhibition of PI3Kdelta (unknown origin).

Series [20] is described as follows: Toxicity in […] cells xenografted BALB/c mouse assessed as mortality at 50 mg/kg, ip administered every two days for 34 days. It is filed as organism-based. The following applies: in vivo, 816 h, time 34 day.
The target of series [21] is Phosphatidylinositol 4,5-bisphosphate 3-kinase catalytic subunit alpha isoform (Homo sapiens, UniProt P42336). Description: Inhibition of PI3Kalpha (unknown origin). In a few lines: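 PARP-1 and PI3Kα enzyme inhibition. IC50 taken from dose-response curves and given as mean ± SD of three independent experiments.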
In series [22] the test system is MDA-MB-468. Description: Induction of apoptosis in human MDA-MB-468 cells assessed as early apoptotic cells at 1 uM measured after 72 hrs by Annexin V-FITC/propidium iodide staining based flow cytometry (reference value: 3.88%). It is filed as functional.
The subject of series [23] is MDA-MB-468. Kind of series: Antiproliferative activity against human MDA-MB-468 cells measured after 7 days by Celltiter-glo assay. The format is functional, cell-based. The settings on record: MDA-MB-468, 168 h. In a few lines:
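MDA-MB-468 cells grown in RPMI1640 with 10% FBS at 37 °C, 5% CO2. Seeded the day before dosing, grown 12 h, then exposed to a range of concentrations for 7 days. Viability read by CellTiter-Glo luminescence after 10 min at room temperature. Inhibition % = (1 − (RLU cpd − blank)/(RLU DMSO − blank)) × 100. IC50 from nonlinear regression of normalized dose-response.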

Series [24] is described as follows: Elimination rate constant in rat liver microsomes measured after 1 hr. The format is ADME, Microsome. The essentials:
as §1

pIC50: −log10 of the molar value.

Chain of Phosphatidylinositol 4,5-bisphosphate 3-kinase catalytic subunit alpha isoform (P42336 whole entry, canonical isoform): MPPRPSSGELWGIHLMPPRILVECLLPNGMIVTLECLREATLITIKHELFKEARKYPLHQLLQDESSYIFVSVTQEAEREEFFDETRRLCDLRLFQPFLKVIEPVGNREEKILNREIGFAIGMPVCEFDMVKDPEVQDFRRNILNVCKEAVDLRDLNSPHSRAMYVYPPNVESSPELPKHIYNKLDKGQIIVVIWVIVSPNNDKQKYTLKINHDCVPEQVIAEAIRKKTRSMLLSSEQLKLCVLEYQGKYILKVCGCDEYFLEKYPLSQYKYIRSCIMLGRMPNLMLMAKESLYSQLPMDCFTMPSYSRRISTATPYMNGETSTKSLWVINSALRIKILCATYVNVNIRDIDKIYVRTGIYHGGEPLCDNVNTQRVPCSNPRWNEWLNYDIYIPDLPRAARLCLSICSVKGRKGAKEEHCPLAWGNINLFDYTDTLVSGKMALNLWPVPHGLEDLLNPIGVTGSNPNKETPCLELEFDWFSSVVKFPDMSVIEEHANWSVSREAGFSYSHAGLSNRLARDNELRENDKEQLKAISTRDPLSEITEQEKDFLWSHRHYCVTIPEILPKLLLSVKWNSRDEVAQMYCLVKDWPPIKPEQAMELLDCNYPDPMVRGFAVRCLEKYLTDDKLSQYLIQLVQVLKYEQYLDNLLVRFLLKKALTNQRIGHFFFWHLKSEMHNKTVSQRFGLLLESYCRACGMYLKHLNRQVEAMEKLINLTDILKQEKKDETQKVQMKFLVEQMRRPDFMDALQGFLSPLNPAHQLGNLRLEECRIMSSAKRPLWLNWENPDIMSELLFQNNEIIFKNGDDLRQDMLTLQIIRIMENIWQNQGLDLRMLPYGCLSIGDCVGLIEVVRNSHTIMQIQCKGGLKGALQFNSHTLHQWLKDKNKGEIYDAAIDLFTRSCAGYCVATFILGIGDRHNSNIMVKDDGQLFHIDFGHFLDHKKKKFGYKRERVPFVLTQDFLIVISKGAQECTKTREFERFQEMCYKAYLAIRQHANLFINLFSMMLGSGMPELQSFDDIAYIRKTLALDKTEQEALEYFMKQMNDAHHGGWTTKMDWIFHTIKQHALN
Chain of Voltage-gated inwardly rectifying potassium channel KCNH2 (Q12809 whole entry, canonical isoform): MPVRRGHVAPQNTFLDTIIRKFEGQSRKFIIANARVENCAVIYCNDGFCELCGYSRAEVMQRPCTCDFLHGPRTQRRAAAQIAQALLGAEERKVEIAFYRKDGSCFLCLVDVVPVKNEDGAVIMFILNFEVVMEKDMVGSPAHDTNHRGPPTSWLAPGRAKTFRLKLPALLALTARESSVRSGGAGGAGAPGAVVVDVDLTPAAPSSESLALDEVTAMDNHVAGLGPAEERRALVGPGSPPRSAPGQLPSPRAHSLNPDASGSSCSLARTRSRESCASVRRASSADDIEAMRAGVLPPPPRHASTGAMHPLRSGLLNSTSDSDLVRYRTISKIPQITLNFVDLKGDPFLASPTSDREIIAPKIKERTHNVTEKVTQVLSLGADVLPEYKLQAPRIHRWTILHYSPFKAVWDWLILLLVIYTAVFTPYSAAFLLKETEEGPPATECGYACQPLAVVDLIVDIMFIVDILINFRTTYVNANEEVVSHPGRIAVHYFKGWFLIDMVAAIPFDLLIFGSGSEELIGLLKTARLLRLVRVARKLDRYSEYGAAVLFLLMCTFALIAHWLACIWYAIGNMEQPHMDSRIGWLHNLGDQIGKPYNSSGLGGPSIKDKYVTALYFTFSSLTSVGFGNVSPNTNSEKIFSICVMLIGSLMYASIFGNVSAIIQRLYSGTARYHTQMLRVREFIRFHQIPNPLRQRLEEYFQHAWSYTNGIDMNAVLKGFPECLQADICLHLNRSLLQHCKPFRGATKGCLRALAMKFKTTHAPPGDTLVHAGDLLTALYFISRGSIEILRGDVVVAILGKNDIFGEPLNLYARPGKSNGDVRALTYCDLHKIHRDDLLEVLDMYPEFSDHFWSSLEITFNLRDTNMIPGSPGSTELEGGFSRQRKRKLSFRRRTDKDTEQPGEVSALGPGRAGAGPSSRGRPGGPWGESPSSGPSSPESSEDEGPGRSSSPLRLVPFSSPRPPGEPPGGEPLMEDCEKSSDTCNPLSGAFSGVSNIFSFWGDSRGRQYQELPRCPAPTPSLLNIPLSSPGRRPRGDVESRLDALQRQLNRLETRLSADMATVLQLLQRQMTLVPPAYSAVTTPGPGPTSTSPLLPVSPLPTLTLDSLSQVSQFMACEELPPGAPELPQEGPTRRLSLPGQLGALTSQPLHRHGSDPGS
Chain of Phosphatidylinositol 4,5-bisphosphate 3-kinase catalytic subunit beta isoform (P42338 whole entry, canonical isoform): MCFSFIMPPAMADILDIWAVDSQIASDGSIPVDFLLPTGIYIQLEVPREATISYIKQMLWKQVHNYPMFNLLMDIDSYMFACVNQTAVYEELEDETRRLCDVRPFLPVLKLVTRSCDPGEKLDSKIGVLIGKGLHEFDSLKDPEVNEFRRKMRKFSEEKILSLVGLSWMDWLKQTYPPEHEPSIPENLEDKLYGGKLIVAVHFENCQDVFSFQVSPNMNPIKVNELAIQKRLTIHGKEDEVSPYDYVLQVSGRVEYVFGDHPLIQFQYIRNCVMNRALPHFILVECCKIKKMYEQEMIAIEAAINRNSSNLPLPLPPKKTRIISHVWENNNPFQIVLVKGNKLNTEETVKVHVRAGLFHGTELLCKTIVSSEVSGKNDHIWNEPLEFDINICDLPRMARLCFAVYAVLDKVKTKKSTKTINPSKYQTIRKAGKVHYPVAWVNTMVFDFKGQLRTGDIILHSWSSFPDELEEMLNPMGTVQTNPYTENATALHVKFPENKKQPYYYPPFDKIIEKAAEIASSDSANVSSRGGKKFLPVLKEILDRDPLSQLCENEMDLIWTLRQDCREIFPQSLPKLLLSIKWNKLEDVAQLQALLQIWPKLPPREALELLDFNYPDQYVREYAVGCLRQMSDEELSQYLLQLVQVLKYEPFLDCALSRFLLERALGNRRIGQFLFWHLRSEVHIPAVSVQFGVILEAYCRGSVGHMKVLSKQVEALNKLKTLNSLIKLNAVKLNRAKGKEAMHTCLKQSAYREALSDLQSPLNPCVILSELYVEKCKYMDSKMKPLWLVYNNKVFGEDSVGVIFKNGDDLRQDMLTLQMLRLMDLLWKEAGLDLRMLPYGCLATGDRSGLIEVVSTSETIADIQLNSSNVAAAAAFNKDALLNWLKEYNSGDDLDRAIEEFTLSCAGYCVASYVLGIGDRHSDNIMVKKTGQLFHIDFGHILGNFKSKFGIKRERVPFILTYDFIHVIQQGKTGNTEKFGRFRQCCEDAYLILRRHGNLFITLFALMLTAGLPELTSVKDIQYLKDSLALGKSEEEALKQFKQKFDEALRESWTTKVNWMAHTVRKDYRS
Chain of Poly [ADP-ribose] polymerase 2 (Q9UGN5 whole entry): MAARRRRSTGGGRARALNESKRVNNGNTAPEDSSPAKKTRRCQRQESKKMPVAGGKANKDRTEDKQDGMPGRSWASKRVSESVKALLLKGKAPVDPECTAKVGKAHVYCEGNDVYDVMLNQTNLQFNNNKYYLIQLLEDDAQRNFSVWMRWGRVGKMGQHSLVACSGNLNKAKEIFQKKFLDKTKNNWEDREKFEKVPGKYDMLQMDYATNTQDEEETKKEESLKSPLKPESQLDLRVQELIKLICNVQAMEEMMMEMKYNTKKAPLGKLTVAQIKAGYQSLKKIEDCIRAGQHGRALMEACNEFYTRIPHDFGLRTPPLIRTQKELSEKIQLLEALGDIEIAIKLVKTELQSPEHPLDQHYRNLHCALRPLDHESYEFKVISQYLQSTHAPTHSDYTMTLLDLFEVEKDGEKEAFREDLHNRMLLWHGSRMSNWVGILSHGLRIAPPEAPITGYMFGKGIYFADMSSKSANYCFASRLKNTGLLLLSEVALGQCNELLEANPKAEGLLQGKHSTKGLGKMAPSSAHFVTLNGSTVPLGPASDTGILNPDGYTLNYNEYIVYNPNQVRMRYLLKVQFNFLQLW
Chain of Phosphatidylinositol 4,5-bisphosphate 3-kinase catalytic subunit gamma isoform (P48736 whole entry, canonical isoform): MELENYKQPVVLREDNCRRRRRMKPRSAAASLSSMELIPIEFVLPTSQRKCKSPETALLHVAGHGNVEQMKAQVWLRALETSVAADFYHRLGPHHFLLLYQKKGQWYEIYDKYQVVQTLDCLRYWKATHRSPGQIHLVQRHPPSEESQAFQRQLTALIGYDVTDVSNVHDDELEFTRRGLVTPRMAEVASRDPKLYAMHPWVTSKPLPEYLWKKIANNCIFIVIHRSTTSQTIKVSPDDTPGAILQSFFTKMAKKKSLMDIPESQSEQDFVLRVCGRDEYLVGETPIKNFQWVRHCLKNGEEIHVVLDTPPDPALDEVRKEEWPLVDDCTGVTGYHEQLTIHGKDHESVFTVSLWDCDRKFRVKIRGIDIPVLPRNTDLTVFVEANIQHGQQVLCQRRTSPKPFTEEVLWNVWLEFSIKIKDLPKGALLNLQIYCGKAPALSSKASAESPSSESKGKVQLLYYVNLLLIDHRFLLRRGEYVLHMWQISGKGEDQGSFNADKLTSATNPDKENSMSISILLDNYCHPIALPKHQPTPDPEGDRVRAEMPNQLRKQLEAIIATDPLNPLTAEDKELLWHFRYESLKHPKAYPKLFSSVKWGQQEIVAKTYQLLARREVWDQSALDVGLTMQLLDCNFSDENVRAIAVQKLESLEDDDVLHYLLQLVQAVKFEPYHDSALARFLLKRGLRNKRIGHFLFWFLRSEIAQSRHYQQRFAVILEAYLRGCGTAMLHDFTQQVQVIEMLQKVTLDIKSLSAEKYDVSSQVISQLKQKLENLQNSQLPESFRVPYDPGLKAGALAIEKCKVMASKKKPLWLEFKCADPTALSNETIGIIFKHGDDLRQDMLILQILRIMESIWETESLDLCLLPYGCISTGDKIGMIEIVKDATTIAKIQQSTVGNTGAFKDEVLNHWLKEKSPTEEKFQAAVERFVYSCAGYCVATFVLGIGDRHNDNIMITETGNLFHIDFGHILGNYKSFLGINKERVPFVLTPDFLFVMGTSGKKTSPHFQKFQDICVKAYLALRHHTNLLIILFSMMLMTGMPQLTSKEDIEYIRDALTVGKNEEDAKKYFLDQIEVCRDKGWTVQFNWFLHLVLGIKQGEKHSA

One may read the Papp B→A as how fast a substance crosses the layer from the basolateral side. One may read the pIC50 as −log10 of the IC50, conventionally taken in molar units. With `NC(=O)c1cccc2cc(C(=O)N3CCN(c4nc(-c5cnc(NC(=O)CN6CCOCC6)cc5C(F)(F)F)nc(N5CCOCC5)n4)CC3)oc12`, the Activity is 281 g in series [1]; 267 g in series [3]; “Non-Toxic” in series [5]; 3.47% with MDA-MB-468 [8]; 256 g in series [10]; “Non-Toxic” in series [20]. For the same molecule, the Activity in the series on MDA-MB-468 [22] is 15.8%. The half-life came out at 47.3 min in series [2], 17.4 min in [4] and 42.2 min in series [13]. Also, the Papp B→A at 2 h, 5 µM in [6] was found to be 221 nm/s. In addition, the pIC50 in [7] was 8.21; in [12], 5.96; in [15], 4.53; in series [16], 6.42; in series [19] it was 6.71; in [21], 7.19. Moreover, the pIC50 with MDA-MB-468 [23] was 5.85. Moreover, the microsomal CLint in [9] is 29.3 µL/min/mg. In series [11], the recovery at 2 h, 5 µM stood at 99.9%. The k el at 1 h in series [14] was 0.000255 s⁻¹; in series [24] it was 0.000275 s⁻¹. The inhibition in vivo at 50 mg/kg in the series with MDA-MB-468 [17] was 54.6%. For the same molecule, the MTD in series [18] was > 1000 mg/kg.
